Hits are enriched below; roughly 3% of the tested compounds scored in any of these assays.
TAAR1 agonist – human TAAR1 agonists, primary screen, Fluo-8 calcium fluorescence, CHO RD-HGA16 cells | Trace amine-associated receptor 1 (Homo sapiens), Q96RJ0 | vehicle wells 0%, saturating PEA agonist 100% | activation, % at 3 µM | actives 0.99% (n = 360,000) | AID 624467, 2012;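 active means activation above the mean activation of all test compounds in the run plus 3 SD, cut at about 38% in these data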
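Test system: RD-HGA16 (CHO) cells co-expressing Gα16 and hTAAR1 / Benchmarks: DMSO vehicle as 0%, PEA at EC100 as 100% / Repeats: no replicates (n 1) / Measure: % activation from peak over basal fluorescence ratio, DMSO-to-PEA scaled / Timing: 17-24 h plating, Fluo-8 75 min 37 °C, 30 min RT / Technique: kinetic Fluo-8 calcium fluorescence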
CHRM4 antagonist – human M4 muscarinic receptor antagonists, primary screen, CHO cells, Fluo-8 calcium fluorescence. Muscarinic acetylcholine receptor M4 (Homo sapiens), P08173. CHO-hM4 cells, ACh EC80. inhibition, % at 3 µM. actives 0.73% (n = 360,000);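 active means inhibition above its plate's cutoff, the mean inhibition of sample wells plus 3 SD, cut at about 27% in these data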;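 further: 0% = acetylcholine EC80 with DMSO and 100% = DMSO without agonist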
Target sequence (P08173 whole entry, looked up): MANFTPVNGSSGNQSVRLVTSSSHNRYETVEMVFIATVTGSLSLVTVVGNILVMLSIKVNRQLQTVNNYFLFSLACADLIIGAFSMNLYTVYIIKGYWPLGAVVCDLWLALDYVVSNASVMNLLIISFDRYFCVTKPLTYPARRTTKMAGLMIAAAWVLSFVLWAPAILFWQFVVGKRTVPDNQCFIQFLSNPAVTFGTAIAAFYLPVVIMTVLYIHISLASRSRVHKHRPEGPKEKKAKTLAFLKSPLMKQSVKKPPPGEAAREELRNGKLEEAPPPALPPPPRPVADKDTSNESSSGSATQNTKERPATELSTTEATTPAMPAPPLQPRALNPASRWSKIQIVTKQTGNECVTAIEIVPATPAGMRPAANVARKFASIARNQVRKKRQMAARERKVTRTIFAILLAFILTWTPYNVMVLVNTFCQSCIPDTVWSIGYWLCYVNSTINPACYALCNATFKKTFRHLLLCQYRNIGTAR
CHRM4 agonist – human M4 muscarinic receptor agonists, primary screen, CHO-K1 cells, Fluo-8 calcium fluorescence. Muscarinic acetylcholine receptor M4 (Homo sapiens), P08173. CHO-K1 hM4/Gqi5; vehicle 0%, full acetylcholine response 100%. activation, % at 3 µM. actives 0.14% (n = 360,000). AID 624127, 2012;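 active means activation above the run mean over all test wells plus 3 SD, cut at about 32% in these data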;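 further: peak over basal fluorescence ratio per well then scaled between controls; 0% = DMSO wells and 100% = acetylcholine at EC100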
CHRM4 PAM – human M4 muscarinic receptor positive allosteric modulators, primary screen, CHO-K1 cells, Fluo-8 calcium fluorescence; Muscarinic acetylcholine receptor M4 (Homo sapiens), P08173; CHO-K1 hM4/Gqi5, ACh EC20; 0% = ACh EC20, 100% = maximal ACh; activation, % at 3 µM; actives 0.4% (n = 360,000);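 active means activation above its plate's cutoff, the mean activation of sample wells plus 3 SD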
TAAR1 antag – human TAAR1 antagonists, primary screen, Fluo-8 calcium fluorescence, CHO RD-HGA16 cells. Trace amine-associated receptor 1 (Homo sapiens), Q96RJ0. AID 624466, 2012. actives 1.5% (n = 360,000). antagonist. inhibition, % at 3 µM;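 active means inhibition above a per-plate cutoff, the mean inhibition of test compounds on that plate plus 3 SD, cut at about 49% in these data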;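 further: 0% = DMSO plus EC80 beta-PEA response and 100% = DMSO alone without agonist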
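Test system – hTAAR1-expressing CHO RD-HGA16 cells, Gα16-coupled · Also added – β-PEA at EC80 concentration, post-compound challenge · Compound – 3 µM, single point · Incubation – dye loading 75 min at 37 °C, then 30 min room temperature · Measured by – Fluo-8 intracellular calcium dye fluorescence, real-time kinetic reads · Benchmarks – vehicle and agonist controls · Replicates – singlicate, one well per test compound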
TAAR1 ag conf – human TAAR1 agonists, retest of hits, confirmation, Fluo-8 calcium fluorescence, CHO RD-HGA16 cells; shares compounds with TAAR1 agonist; scaled: DMSO 0%, maximal phenethylamine 100%; activation, % at 3 µM; actives 82% (n = 2,400);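 active means activation above a cutoff set at the run's mean compound activation plus 3 SD, cut at about 39% in these data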
Ga16 nonsel ag – nonselective calcium mobilization agonists, CHO-Ga16 cells, counter-screen for hTAAR1 agonist project, cell-based, fluorescence, CHO-Ga16 parental line; shares compounds with TAAR1 agonist; Fluo-8 calcium fluorescence; normalized to maximal ATP response, DMSO zero; activation, % at 3 µM; actives 50% (n = 2,400);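 active means activation above the run cutoff, the mean activation over all tested wells plus 3 SD, cut at about 12% in these data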;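 further: 0% = DMSO wells and 100% = maximal ATP response on the peak over basal ratio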
TAAR1 desensitize – TAAR1 desensitization by agonist hits, confirmation, counter-screen for TAAR1 agonist project, cell-based, fluorescence, tachyphylaxis; shares compounds with TAAR1 agonist; CHO RD-HGA16 hTAAR1, Fluo-8 calcium, beta-PEA response inhibition; inhibition, % at 3 µM; actives 46% (n = 2,400); AID 651951, 2012;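 active means inhibition above the run cutoff, the mean inhibition of all test compounds plus 3 SD, cut at about 49% in these data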;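 further: beta-PEA stimulus applied at its EC80; loss of beta-PEA calcium signal after compound pretreatment read as receptor desensitization; 0% = DMSO with beta-PEA at EC80 and 100% = DMSO alone without agonist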
Ga16 nonsel ant – inhibition of ATP-evoked calcium response in CHO-Ga16 cells, counter-screen for TAAR1 agonist project, cell-based, fluorescence; shares compounds with TAAR1 agonist; CHO-Ga16 ATP-induced calcium, Fluo-8 fluorescence; inhibition, % at 3 µM; actives 39% (n = 2,400);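 active means inhibition above the plate's mean compound inhibition plus 3 SD, computed per plate, cut at about 22% in these data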;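 further: 0% = EC80 ATP with DMSO and 100% = DMSO wells without ATP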
Active calls of the source: *; · = not tested or not shown.

SMILES | TAAR1 agonist | CHRM4 antagonist | CHRM4 agonist | CHRM4 PAM | TAAR1 antag | TAAR1 ag conf | Ga16 nonsel ag | TAAR1 desensitize | Ga16 nonsel ant
CCCCOc1ccc(Br)cc1/C(C)=N/NC1=NCCN1 | 58* | 35* | 3 | -23 | 8 | 66* | 10 | 27 | 7
CCOc1cc(NC(=S)NCCOC)c(OCC)cc1NC(=O)c1cccs1 | 10 | · | · | · | -5 | · | · | · | ·
Cn1cccc1/C=C1\CCC/C(=C\c2cccn2C)C1=O | 165* | -4 | 2 | 0 | 88* | 33 | 36* | 36 | 46*
O=C(Nc1ccc(F)cc1)C(c1cccc(F)c1)N1CCN(c2ccncc2)CC1 (stereo unspecified) | 3 | -3 | 7 | 1 | -10 | · | · | · | ·
CN(CC(=O)Nc1cccc(F)c1)C(=O)c1cccc2ccccc12 | 3 | 5 | 5 | 1 | -4 | · | · | · | ·
COCCNC(=O)c1ccc(-c2ccc(OC)cc2C)c2ccoc12 | 0 | -1 | 1 | 7 | -50 | · | · | · | ·
COc1ccc(NC(=O)Nc2nnc(CC(=O)NCc3ccccc3)s2)cc1 | 44* | -4 | 1 | 8 | 22 | 54* | 5 | 32 | 14
CCN1/C(=C\C=C(C(C)=O)C(C)=O)Sc2ccccc21 | 27 | -1 | 7 | -1 | 10 | · | · | · | ·
Cc1cc(C(=O)CSc2nc3ccccc3[nH]2)c(C)n1C | 10 | 7 | 3 | -2 | 7 | · | · | · | ·
Cc1ccc(C(=O)NC(=S)NNC(=O)c2ccccc2O)cc1 | 114* | -2 | 0 | 3 | 32 | 127* | 97* | 77* | 45*
CCCCCCCCN | 4 | · | · | · | -2 | · | · | · | ·
CCOC(=O)c1cc(NC(=O)c2cc(C)on2)cc(C(=O)OCC)c1 | 44* | -8 | 0 | 9 | 26 | 19 | 4 | 2 | 3
N#Cc1nc(-c2ccc(Cl)cc2)oc1NCCc1ccccn1 | 45* | -6 | 1 | 0 | -10 | 8 | 7 | 22 | 16
COC(=O)C[C@H]1C=C[C@@H](NC(=O)Nc2c(C)noc2C)[C@@H](CO)O1 | 2 | -15 | 0 | 3 | -6 | · | · | · | ·
CCN(CC)S(=O)(=O)c1ccc(NC(=O)c2ccc(N(C)S(C)(=O)=O)cc2)cc1 | 14 | -3 | 16 | -6 | -4 | · | · | · | ·
CC(C)(CNC(=O)c1ccc(S(=O)(=O)Nc2ccc(Cl)cc2)cc1)N1CCOCC1 | 65* | 7 | 7 | -1 | 21 | 45* | 19* | 28 | 23*
CN(CCc1ccccn1)C1CC(=O)N(c2ccc(Cl)cc2)C1=O (stereo unspecified) | 68* | -14 | 0 | 5 | 7 | 17 | 0 | -3 | 1
C[C@H](NC(=O)[C@@H]1CSC2c3ccccc3C(=O)N21)C(=O)NCCc1ccccc1 (stereo partly specified) | 68* | -12 | 3 | 7 | 15 | 81* | 0 | 41 | 6
Nc1nonc1-n1nnc(C(=O)N/N=C/c2ccoc2)c1-c1ccccc1 | 85* | 1 | 3 | -4 | 8 | 53* | 46* | 10 | 13

High-throughput results as filed in PubChem BioAssay.
